Source: PubChem
Most compounds without a hit are left out; they make up all but 1.5% or so of the library.
CSN inh: inhibitors of human CSN-mediated cullin deneddylation; Q92905; Purified CSN, SCF-Nedd8-OG deneddylation, fluorescence polarization; inhibition, % at 12.5 µM; hit rate 0.38% among 360,000;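 active = pattern-corrected inhibition above about 35%, with an unprinted fluorescence ratio check between 0.5 and 1.5, limit read from the data, passing the limit was not always enough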;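 note: 0% = enzyme with substrate and 100% = substrate without enzyme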
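Assay system: HEK293T-derived human Csn5 enzyme; quantity: 0.24 nM enzyme; medium: Tris/NaCl/DTT buffer, pH 7.5; also added: substrate SCFSkp2-Nedd8OG, 10 nM; doses: 12.5 µM compound; schedule: 90 min reaction at room temperature; signal: FP; read-out: % inhibition of substrate cleavage by Csn5; benchmarks: substrate-only high control, full reaction low control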
Rpn11 block: Rpn11 (human) deubiquitinase inhibition; O00487; human 26S proteasome, Ub4-pepOG fluorescence polarization; 20S core pre-blocked with epoxomicin; inhibition, % at 20 µM; hit rate 0.59% among 360,000;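 active = inhibition at 20 µM, scaled to each plate's controls, above about 33%, limit read from the data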
HNF4A DNA FP: change in binding of human HNF4 alpha to DNA; P41235; HNF4a-FITC DNA binding, fluorescence polarization, 1 h; activity change, % at 10 µM; hit rate 0.3% among 360,000; in the data active = activity change above about 30%, passing the limit was not always enough
Target sequence (P41235 whole entry, looked up): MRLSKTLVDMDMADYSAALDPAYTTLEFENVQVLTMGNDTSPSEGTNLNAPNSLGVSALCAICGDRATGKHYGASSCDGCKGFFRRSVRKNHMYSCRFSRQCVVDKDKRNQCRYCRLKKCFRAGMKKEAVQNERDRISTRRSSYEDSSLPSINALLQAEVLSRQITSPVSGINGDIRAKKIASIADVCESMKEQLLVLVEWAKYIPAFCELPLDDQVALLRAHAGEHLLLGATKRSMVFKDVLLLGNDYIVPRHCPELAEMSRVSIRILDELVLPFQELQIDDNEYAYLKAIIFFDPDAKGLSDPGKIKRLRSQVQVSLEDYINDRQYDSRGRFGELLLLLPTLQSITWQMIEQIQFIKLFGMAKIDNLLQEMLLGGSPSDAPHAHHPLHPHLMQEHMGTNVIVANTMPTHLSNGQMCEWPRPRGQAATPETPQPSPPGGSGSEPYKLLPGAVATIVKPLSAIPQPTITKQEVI
TPT1 inhibitor: C. albicans TPT1 enzyme inhibition; AID 1962; recombinant caTPT1, FP RNA substrate dephosphorylation; inhibition, % at 5 µM; hit rate 0.81% among 300,000;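 active = inhibition above the mean of all tested compounds plus 3 SD, set per screening campaign, cut at about 24% in these data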;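 note: plate controls were DMSO alone for no effect and ferristatin control at 100 nM for full effect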
CSN deneddyl val: Csn5 (human) deneddylation inhibition, single-concentration validation; shares compounds with CSN inh; Csn5 deneddylation of SCF-Nedd8OG, fluorescence polarization, 90 min; inhibition, % at 16.6 µM; hit rate 62% among 540; AID 720654; in the data active = inhibition above about 50%;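 note: 0% = DMSO with enzyme and 100% = no enzyme wells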
MMP2 cntr CSN: counter-screen for CSN deneddylation inhibitors: human MMP-2 inhibition | shares compounds with CSN inh | AID 720655 | recombinant MMP-2, FRET substrate fluorescence, 60 min | hit rate 33% among 540 | inhibition, % at 16.6 µM;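 active = corrected plate-normalized z-score of 5 or more, or -5 or less, or inhibition of 15% or more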;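 note: plate controls were DMSO wells with enzyme for no effect and buffer wells lacking MMP-2 for full effect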
Thrombin cntr: thrombin (bovine) inhibition, counter-screen for CSN hits; shares compounds with CSN inh; bovine thrombin cleavage of Ub4-pepOG, fluorescence polarization; inhibition, % at 16.6 µM; hit rate 49% among 540; AID 720656;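 active = inhibition at or above a set limit, with a fluorescence interference ratio between 0.5 and a set maximum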
HNF4A confirm: change in binding of human HNF4 alpha to DNA, retest | shares compounds with HNF4A DNA FP | HNF4A-FITC DNA binding, fluorescence polarization, 1 h | activity change, % at 12.5 µM | hit rate 99% among 210 | AID 1224897; call rule not given here
An asterisk follows results filed as active; / = no result given.

SMILES	CSN inh	Rpn11 block	HNF4A DNA FP	TPT1 inhibitor	HNF4A confirm	others
Cc1cc(/C=C2\C(=N)N3N=C(C(C)C)SC3=NC2=O)c(C)n1Cc1ccccc1	7.0	3.6	-1.5	8.4	/
CC(NC(=O)COC(=O)C1CCN(c2ccc(C(F)(F)F)cn2)CC1)c1ccc(Br)cc1 (centres undefined)	2.0	-4.1	1.8	-9.8	/
N=c1n(CC(=O)c2ccc([N+](=O)[O-])cc2)c2ccccc2n1Cc1ccccc1	30.7	/	67.6*	9.2	106.9*
O=C1NN(c2ccccc2)C(=O)/C1=C/c1ccc(-c2ccc(C(=O)O)cc2)o1	35.4*	10.5	-21.6	5.1	/	CSN deneddyl val=59.5*;MMP2 cntr CSN=12.2;Thrombin cntr=4.8
C#CCNC(=O)c1cc(-c2ccccc2)sc1N	22.4	/	67.1*	/	79.8*
O=C(COc1ccc(Br)cc1)N(Cc1ccco1)C1CCS(=O)(=O)C1 (centres undefined)	1.4	-8.5	0.4	-0.2	/
O=C(Nc1nccs1)c1cc(-c2ccccn2)nc2c(Cl)cccc12	26.4	-53.9	72.5*	-1.2	45.4*
CCn1c(SCCC(=O)O)nnc1-c1cccnc1	-0.1	2.5	-3.4	-2.9	/
Cc1cc(NC(=O)CCN2CCCCC2)ccc1Br	-6.5	-0.3	0.5	-0.8	/
COc1ccc(NCC(=O)NN=C2CCS(=O)(=O)c3ccc(F)cc32)cc1	5.0	-4.6	0.5	/	/
O=C(Nc1ccc([N+](=O)[O-])cc1)C(Cc1ccccc1)N1C(=O)c2cccc3cccc(c23)C1=O (centres undefined)	23.6	/	54.3*	0.1	93.7*
O=S(=O)(Nc1c(S(=O)(=O)c2ccccc2)c2nc3ccccc3nc2n1C1CCCCC1)c1ccccc1	58.2*	24.3	0.8	0.2	/	CSN deneddyl val=47.4;MMP2 cntr CSN=0.9;Thrombin cntr=1.1
Cc1ccc(S(=O)(=O)NCC(C)n2cncn2)cc1 (centres undefined)	-0.4	0.4	-0.1	-0.8	/
Cc1cc(C)c(NC(=O)CSCc2nc3sc(C)c(C)c3c(=O)[nH]2)c(Cl)c1	17.6	/	43.5*	/	73.5*
CC(C)[C@H](NC(=O)OC(C)(C)C)c1cc(C(=O)N[C@@H](C)c2ccccc2)c(N)s1	11.7	/	40.6*	/	37.0*
Cc1ccc(NC(=O)c2ccc(NCC3CCCO3)c([N+](=O)[O-])c2)cc1Cl (centres undefined)	40.8*	/	36.9*	6.8	53.7*
CC12C=CC3(O1)C(C(=O)N(c1cccnc1)C3C(=O)NC1CCCCC1)C2C(=O)Nc1ccccc1 (centres undefined)	1.3	-4.2	5.0	0.4	/
Cc1cc([N+](=O)[O-])ccc1NC(=O)c1csc(C)c1C	-1.9	3.1	2.5	/	/
O=C(Nc1sc2c(c1C(=O)O)CCC2)c1ccco1	-2.6	-2.2	-5.1	-0.6	/
COc1cc(/C=C(\C#N)c2nc3ccccc3[nH]2)ccc1OC(=O)c1ccco1	4.5	18.9	38.5*	15.0	52.1*
CCOC(=O)c1c(NC(=O)CC(C)C)sc(C(C)=O)c1C	-0.3	-14.5	0.1	-2.1	/
O=C1/C(=C/c2ccc(O)cc2)SC(=S)N1Cc1cccnc1	6.6	12.5	51.5*	19.4	60.9*
N=c1n(CC(=O)c2ccc([N+](=O)[O-])cc2)c2ccccc2n1Cc1ccc(Cl)cc1	12.4	/	39.7*	3.3	118.8*
Cc1cc2occ(CC(=O)N(C)CC(=O)Nc3ccccc3Cl)c2cc1C	-6.1	-0.4	-2.7	-0.1	/
CCN(CC)c1ccc2cc(-c3nc4ccccc4[nH]3)c(=O)oc2c1	-71.6	-8.7	-86.9	-7.1	/
SMILES	CSN inh	Rpn11 block	HNF4A DNA FP	TPT1 inhibitor	HNF4A confirm	others
Cc1cc(=O)oc2cc(NC(=O)c3cccc(F)c3)ccc12	41.8*	27.1	41.2*	2.6	34.8*
Cc1cc(/C=C2/NC(=S)NC2=O)c(C)n1-c1cccnc1	23.0	/	49.4*	22.4	97.7*
Cc1cc(NC(=O)c2cc(-c3ccccn3)nc3c(Cl)cccc23)no1	1.9	-1.7	-1.7	-1.3	/
O=C1c2ccccc2/C(=C\c2ccc3[nH]ccc3c2)N1c1ccccc1	-0.2	24.3	6.7	/	/
CC(C)(C)NC(=O)C1(C)CCC(=O)N1C1CC1 (centres undefined)	-2.8	-1.1	-0.8	/	/
Cc1ccc(S(=O)(=O)/N=C(/Nc2cccc3ccccc23)c2ccc(F)cc2)cc1	3.3	1.5	5.3	0.5	/
OC(COc1ccc(C2C=CCC2)cc1)CN1CCCCC1 (centres undefined)	6.5	14.8	41.7*	-0.7	39.2*
CCOc1ccc(CN(C)CC(=O)NCc2ccccc2Cl)cc1	-7.3	2.6	2.2	-2.2	/
CCC(CC)Nc1ccc(C(CC(N)=O)NC(=O)Cc2ccc(Br)cc2)cc1[N+](=O)[O-] (centres undefined)	31.9	17.0	52.0*	20.6	36.8*
CS(=O)(=O)N1CCN(c2ccc([N+](=O)[O-])c(NCc3ccccc3)c2)CC1	2.0	-10.4	3.8	-2.6	/
Cc1cc(C)n2c(NCc3ccccc3)c(-c3cc4ccccc4o3)nc2n1	1.6	/	61.1*	/	64.6*
CN(CC(=O)Nc1c(Cl)cccc1Cl)C(=O)C1CCN(C(=O)Nc2ccccc2)CC1	3.0	-3.9	0.3	-0.8	/
O=C(CCCN1C(=O)/C(=C/c2ccccc2Cl)SC1=S)NNC(=O)c1ccc(Cl)cc1	4.4	18.8	15.0	1.7	/
N#CC1=C(N)Oc2cc(N)ccc2C1c1ccccc1Cl (centres undefined)	-0.3	-18.4	-28.0	/	/
O=C(/C=C/c1ccc(OCCCF)cc1)Nc1ccnc(-c2cccnc2)n1	19.7	35.5	36.2*	5.0	52.1*
CCS(=O)(=O)Nc1cccc(C2=NN(S(=O)(=O)CC)C(c3ccccc3)C2)c1 (centres undefined)	10.4	1.1	55.4*	1.0	78.6*
COc1cccc(/C=C2\SC(=S)N(CCCC(=O)Nc3cc(C)on3)C2=O)c1	35.7*	/	47.2*	2.9	66.9*
NC(=O)CC(NC(=O)Cc1cccc2ccccc12)c1ccc(NC2CCCCC2)c([N+](=O)[O-])c1 (centres undefined)	24.2	11.2	50.8*	9.5	55.8*
Cc1ccc(NC(=O)c2ccc(NCc3ccco3)c([N+](=O)[O-])c2)cc1Cl	89.7	/	47.3*	9.3	93.2*
